# Screening data deposited in PubChem by Broad Institute.
# A selection: hits, their analogues and other compounds. The true share with any hit is near 3.5%.
# Env fusion inh: inhibitors of HIV-1 Env-driven cell-cell fusion, primary screen, HeLa-JRFL effector, CEM21 target cells, luciferase; inhibition, % at 12.3 µM; 360,000 tested, 1.1% active; AID 651610, 2012;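 active = mean replicate inhibition score of at least 50 and every replicate individually at or above 50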;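 note: 0% = plate neutral controls and 100% = maraviroc near 300 nM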
# FGF22 binding-1: binders of human FGF22 protein, primary screen, FGF22 synaptogenesis inhibitor project, biophysical, thermal shift, single point | activity (Tm shift, normalised), % at 9.99 µM | AID 651658, 2012 | recombinant FGF22 thermal shift, SYPRO orange fluorescence; percent of sucrose octasulfate shift, DMSO zero | 340,000 tested, 1.5% active;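 active = mean Tm shift, scaled 0 neutral to 100 positive control, at about 1.3% or above, every replicate too, limit read from the data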
# Target sequence (Q9HCT0 whole entry, looked up): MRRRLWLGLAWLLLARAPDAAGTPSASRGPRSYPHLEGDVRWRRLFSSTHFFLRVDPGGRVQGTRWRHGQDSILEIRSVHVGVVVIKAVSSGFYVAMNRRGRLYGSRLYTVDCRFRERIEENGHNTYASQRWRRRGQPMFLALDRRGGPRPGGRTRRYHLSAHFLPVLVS
# rRNA inh HTS: reduced GFP signal of wild-type E. coli, primary screen, bacterial rRNA inhibitor project, GFP/RFP fluorescence, OD600, single point; E. coli WT GFP vs humanized-ribosome RFP mutants, 24 h; hits give low values; DMSO median 0, no signal -100; GFP signal change (wild-type ribosome), % (test concentration not listed); 350,000 tested, 1.6% active; AID 720706, 2013;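 active = significant combined selectivity score with lowered wild-type GFP, culture density cut under 30%, mutant RFP and density less affected; inactive = any of these conditions unmet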
# Cneo AK release: Cryptococcus neoformans cell lysis inducers, primary screen, AK release luminescence, single concentration; C. neoformans lysis, adenylate kinase release luminescence, 4 h; normalised: neutral wells 0, clomiphene wells 100; lysis activity, % at 15 µM; 360,000 tested, 0.2% active; AID 651654, 2012;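 active = mean lysis activity across replicates of at least 80%, whatever share of replicates individually reach that level; inactive = mean lysis activity below 80%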
#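 Signal: Adenylate kinase release luminescence | Assay system: Log-phase Cryptococcus neoformans yeast cells | Input: Cells at 5 × 10^6 per mL | Buffer or medium: Fresh YPD growth medium | Compound: Single dose | Schedule: Static 4 h at 37 °C with compound, 1 h detection | Controls: Clomiphene | Read-out: Luminescence rise reflecting yeast cell lysis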
# ERAP1 inh: human ERAP1 aminopeptidase inhibitors, primary screen, biochemical, single point, plate reader; Endoplasmic reticulum aminopeptidase 1 (Homo sapiens), Q9NZ08; recombinant ERAP1, Leu-AMC fluorescence, 60 min; inhibition, % at 10.7 µM; 340,000 tested, 0.15% active; AID 652197, 2013;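 active = mean replicate inhibition of at least 30%, or all replicates individually reaching that 30% level; inactive = mean below 30% and not every replicate reaching it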;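 note: 0% = neutral control wells and 100% = L-leucinethiol positive control wells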
# PGC1a acetyl inh: inhibitors of PGC1a acetylation signal, primary screen, cell-based, U2OS, AlphaScreen, inhibitor mode. AlphaScreen anti-acetyl-lysine; with virally co-expressed GCN5 acetyltransferase. 350,000 tested, 0.17% active. inhibition, % at 15.6 µM;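 active = every replicate shows inhibition of at least 40%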;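 note: 0% = neutral control wells and 100% = positive control wells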
# FGF22 binding-2: binders of human FGF22 protein, dose response, FGF22 synaptogenesis inhibitor project, biophysical, thermal shift, cherry-pick retest; shares compounds with FGF22 binding-1; recombinant FGF22 thermal shift, SYPRO orange fluorescence; thermal shift activity, °C (ΔTm) at 38 µM; 1,000 tested, 2% active; AID 720646, 2013;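 active = fitted rise in melting shift crosses a set limit at or below the top valid dose tested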
# FGF22 TSA DP: binders of human FGF22 protein, dose response, FGF22 synaptogenesis inhibitor project, biophysical, thermal shift, dry powder | shares compounds with FGF22 binding-1 | Thermal shift assay, SYPRO orange, melting temperature shift | Tm shift (activity), % at 38 µM | 50 tested, under 10 active;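 active = compounds whose fitted dose curve of melting temperature shift rises past a set threshold within the tested doses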
# TSA no protein: compound-only thermal shift signal without protein, dose response, artefact control for FGF22 binder project, biochemical, cherry-picked samples, RT-PCR instrument. AC50, µM (highest dose often 38 µM). 1,000 tested, 2% active. compound-only SYPRO orange thermal shift counter-screen, no protein. shares compounds with FGF22 binding-1;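 active = rising signal whose fitted curve reaches the 0.54 level within the top valid dose, showing a melting point, actives reach about 13 µM in these data; inactive = the rest, including activity in the opposite direction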; note: value is where the raw curve crosses a fixed level and not half-maximal
# * hit, by the source's call; i = inactive; . = no result given; [ ] = dose if it differs, or a comment.
SMILES,Env fusion inh,FGF22 binding-1,rRNA inh HTS,Cneo AK release,ERAP1 inh,PGC1a acetyl inh,FGF22 binding-2,TSA no protein,others
COc1ccc(S(=O)(=O)N2CCOCC2)cc1C(=O)N(C)Cc1ccccc1F,-7.2,0.2,.,0.2,-5.4,-0.3,.,.,
O=C(C[C@H]1C=C[C@@H](NC(=O)c2ccccc2)[C@@H](CO)O1)Nc1ccc(-c2ccccc2)cc1,1.8[16.7 µM],0.2,-51.2,-2.8,2.3,-13.3,.,.,
COc1ccc(CCN=C(N)NS(=O)(=O)c2ccccc2)cc1,11.6,0.4,-11.7,.,0.6,.,.,.,
COc1ccc(-c2nnc(SCC(=O)N/N=C/c3ccccc3C(=O)O)n2-c2ccc(Cl)cc2)cc1,7.3,0.2,13.8,.,-1.3,1.1,.,.,
COc1ccc2c(CC(=O)NNC(=O)c3ccc(O)cc3)coc2c1,7.5,1.6*,4.5,-3.4,0.1,-3.6,-0.384,i,
CC(C)c1cc(C(=O)N2CCCC(C(=O)c3ccc4ccccc4c3)C2)on1 (stereo unspecified),11.8,0.0,-26.6,-1.2,0.4,.,.,.,
CCOc1ccc(NC(=O)c2cccc(-n3cccc3)c2)cc1S(=O)(=O)N1CCOCC1,.,2.3*,-9.2,0.0,0.2,2.5,-0.154,i,
C[C@H]1CN([C@@H](C)CO)C(=O)c2cc(NS(=O)(=O)c3ccc(Cl)cc3)ccc2O[C@@H]1CN(C)C(=O)Nc1ccc2c(c1)OCO2,.,2.5*,-3.4,-1.2,1.7,7.6,0.114[42 µM],i,
COc1ccccc1OCCNC(=O)CN(c1cccc(C)c1)S(=O)(=O)c1ccccc1,.,-0.1,-28.1,-1.6,-1.0,.,.,.,
Cc1cccc(Cn2ncc(Cl)c(Cl)c2=O)c1,.,38.9*,-40.5,0.6,-1.8,-33.4,0.012,i,
COc1ccc(CCNC(=O)c2cnn3cccnc23)cc1OC,-51.0,.,.,-2.1,.,5.8,.,.,
CC1=C(C(=O)N(C)C)CC(CC(=O)NC2CC2)C(=O)N1Cc1ccccc1 (stereo unspecified),36.7,0.0,13.2,-3.4,.,3.8,.,.,
Cc1ccccc1NC(=S)N/N=C/c1ccc(O)cc1O,-59.1,0.6,-18.4,-5.0,.,3.2,.,.,
N#C[C@H]1[C@@H](c2ccc(C#CCC3CCCC3)cc2)[C@H](CO)N1C(=O)CN1CCOCC1,-6.9[16.7 µM],19.2*,-23.0,7.0,-0.6,-2.2,0.21[42 µM],i,
O=c1cc2c(nn1Cc1ccc(F)cc1)-c1ccccc1CC2,5.1,0.0,-58.8,.,1.9,.,.,.,
COc1ccc2c3c([nH]c2c1)[C@H](CO)N(C(C)=O)CC31CN(C(=O)c2ccc3c(c2)OCO3)C1,.,26.1*,2.3,.,1.4,5.4,0.056,i,
CCCCNC(=O)c1onc(CSc2ccc(F)c(F)c2)c1C(=O)NCCCC,13.0,30.9*,-6.1,-0.9,1.2,2.8,0.026,6.27µM*,
C[C@@H]1CN([C@@H](C)CO)C(=O)c2cc(NC(=O)C3CC3)ccc2O[C@@H]1CN(C)C(=O)Nc1ccc2c(c1)OCO2,13.5[16.7 µM],2.4*,1.6,60.5,-4.7,.,-0.004[42 µM],i,
C[C@@H]1CN([C@@H](C)CO)C(=O)c2cc(NS(=O)(=O)c3cn(C)cn3)ccc2O[C@@H]1CN(C)CC1CC1,-0.5[16.7 µM],1.4*,6.7,-5.9,-1.1,0.8,0.037[42 µM],i,
COc1ccc(N2Cc3ccccc3C2=NC(=O)c2ccc(C)cc2)cc1OC,-4.9,-0.1,3.3,0.7,3.3,.,.,.,
O=C(Nc1nc(-c2ccccn2)cs1)c1cc2ccccc2o1,23.0,1.6*,-53.6,2.5,-0.9,.,-0.224,i,
O=C(CCNS(=O)(=O)c1ccc(Br)cc1)NCc1ccc(F)cc1,1.2,0.0,-8.0,17.9,-1.7,3.1,.,.,
COc1ccc(S(=O)(=O)N[C@H]2CC[C@H](CC(=O)N3CCc4ccccc4C3)O[C@@H]2CO)cc1,-1.9[16.7 µM],16.8*,1.7,3.3,-0.2,-38.3,-0.011,i,
O=C(N/N=C/c1ccc(Cl)cc1)c1cc(-c2cccnc2)nc2ccccc12,-69.4,0.1,20.8,0.9,1.6,4.0,.,.,
CCOC(=O)c1sc(N2C(=O)C(O)=C(C(=O)c3ccco3)C2c2ccc([N+](=O)[O-])cc2)nc1C (stereo unspecified),44.4,1.7*,-17.8*,-1.8,3.8,.,0.2,i,
SMILES,Env fusion inh,FGF22 binding-1,rRNA inh HTS,Cneo AK release,ERAP1 inh,PGC1a acetyl inh,FGF22 binding-2,TSA no protein,others
Cc1cccc(OC(C)C(=O)Nc2ccc3c(c2)OCCO3)c1 (stereo unspecified),.,2.1*,7.0,-1.4,-1.2,2.4,-0.029,i,
Cn1nc([N+](=O)[O-])nc1Sc1ccc(Cl)cc1,15.4,.,.,.,.,.,.,.,
CN1CCN(C(=S)NC(=O)/C=C/c2ccccc2)CC1,-43.1,.,.,-1.3,.,10.3,.,.,
C/C(=N\NC(=O)c1ccccc1OCc1ccc(F)cc1)c1ccccn1,-3.2,-0.2,-36.8,-1.4,-1.5,12.5,.,.,
O=C(NCC1CCCCC1)c1cc([N+](=O)[O-])ccc1Cl,-14.1,-0.4,9.3,1.6,-3.3,0.1,.,.,
COc1ccc(NC(=O)CN(C)C(=O)c2cn(-c3ccccc3)nc2-c2cccnc2)cc1,6.7,2.4*,-4.1,-1.4,-3.3,-39.1,0.223,i,
O=C(O)C(Cc1c[nH]c2ccccc12)NS(=O)(=O)c1ccc(Br)cc1 (stereo unspecified),-3.7,0.1,9.0,0.1,-0.3,6.3,.,.,
CCN1C(=O)[C@H]2[C@@H](c3ccc(C)cc3)N3C(=O)N(c4ccccc4)C(=O)[C@@]3(Cc3ccc(Cl)cc3)[C@H]2C1=O,.,.,.,0.7,.,11.0,.,.,
